Test results taken from ChEMBL document CHEMBL1140137, “Synthesis, ex vivo evaluation, and radiolabeling of potent 1,5-diphenylpyrrolidin-2-one cannabinoid subtype-1 receptor ligands as candidates for in vivo imaging” (J Med Chem, 2008).

Key:
[1] = species: Homo sapiens; assay: Selectivity for human CB1 receptor over human CB2 receptor
Method in brief: (§1)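 GTPγ35S binding was read by anti-Gi antibody-capture scintillation proximity assay. Membranes came from CHO cells expressing human CB1 and from Sf9 cells expressing human CB2. Antagonist dose-responses were run against methanandamide at 80% efficacious dose. Kb = IC50/(1+[agonist]/EC50), with four-parameter fits. Values are the mean ± SEM of at least three independent determinations. Selectivity was taken from the CB1 and CB2 Kb values.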

[2] = Drug uptake in Rimonabant pretreated Sprague-Dawley rat CB1 rich frontal cerebral cortex at […], iv after 0.25 hrs; format: ADME, organism-based; parameters: route intravenous; settings: read-out: Drug uptake
Method in brief: (§2)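 Adult male Sprague-Dawley rats (225–250 g) were used, three per time point. […] Ligand was dosed at 30 μg/kg i.v. in intralipid/1% AcOH diluted with water. Frontal cortex was taken at 0.25–8 h, homogenized in MeCN/0.1% HCO2H, centrifuged, and the supernatant quantified by LC-MS (ng/g).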

[3] = Drug uptake in Sprague-Dawley rat frontal cerebral cortex at 30 μg/kg, iv after 0.25 hrs
[4] = Drug uptake in Sprague-Dawley rat frontal cerebral cortex at 30 μg/kg, iv after 8 hrs
[5] = target: Cannabinoid receptor 2 (Homo sapiens) (UniProt P34972); assay: Antagonist activity at human CB2 receptor in Sf9 cells assessed as GTPgammaS binding; format: functional, cell-based; method in brief: as §1
[6] = Drug uptake in Rimonabant pretreated Sprague-Dawley rat CB1 rich frontal cerebral cortex at […], iv after 8 hrs; format: ADME, organism-based; parameters: route intravenous; settings: read-out: Drug uptake; method in brief: as §2
[7] = Drug uptake in Sprague-Dawley rat frontal cerebral cortex at 30 μg/kg, iv after 0.5 hrs

Sequence of Cannabinoid receptor 2 (Homo sapiens) (P34972 whole entry): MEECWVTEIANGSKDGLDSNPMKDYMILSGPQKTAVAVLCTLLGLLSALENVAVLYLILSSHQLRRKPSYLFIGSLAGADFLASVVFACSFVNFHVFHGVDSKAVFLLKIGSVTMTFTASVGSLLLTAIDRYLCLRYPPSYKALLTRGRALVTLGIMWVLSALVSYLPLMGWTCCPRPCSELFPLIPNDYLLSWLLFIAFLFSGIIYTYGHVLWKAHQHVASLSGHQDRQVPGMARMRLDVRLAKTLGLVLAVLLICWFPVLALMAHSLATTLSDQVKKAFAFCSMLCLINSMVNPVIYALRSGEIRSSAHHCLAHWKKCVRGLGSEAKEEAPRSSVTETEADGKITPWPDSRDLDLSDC

SMILES	Selectivity ratio [1]	concentration at 0.25 h [2] [ng/g]	concentration at 0.25 h [3] [ng/g]	concentration at 8 h [4] [ng/g]	Kb [5] [nM]	concentration at 8 h [6] [ng/g]	concentration at 0.5 h [7] [ng/g]
C[C@@H](N[C@@H]1C[C@H](c2cccc(OCCF)c2)N(c2ccc(C(F)(F)F)cc2)C1=O)c1ccccc1	> 19500	6.5	22	0.7	> 8260		
COc1cccc([C@H]2C[C@@H](N[C@H](C)c3ccccc3)C(=O)N2c2ccc(C(F)(F)F)cc2)c1 [MEPPEP]		11.5	39	8.5			
COc1cccc([C@H]2C[C@@H](N[C@H](C)c3ccc(F)cc3)C(=O)N2c2ccc(C(F)(F)F)cc2)c1	2160	17.3		10.5	466	0.8	48
C[C@@H](N[C@@H]1C[C@H](c2cccc(OCF)c2)N(c2ccc(C(F)(F)F)cc2)C1=O)c1ccccc1	3580	9.7		8.2	669		39.3
